ChEMBL document CHEMBL3102746, “Anticomplement monoterpenoid glucosides from the root bark of Paeonia suffruticosa” (J Nat Prod, 2014)
The source made the active and inactive calls. The calls are words filed in the database; no cut-off is given here.

Experiments:
Type in all cases: functional, cell-based
[1] = Anticomplement activity in New Zealand White rabbit erythrocytes assessed as concentration required for 50% hemolytic inhibition by alternative pathway after 30 mins; conditions: Oryctolagus cuniculus, Erythrocyte
How it was run: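 Samples diluted in GVB-Mg-EGTA and preincubated with 1:10 normal human serum at 37 °C for 10 min. Rabbit erythrocytes (3.0 × 10^8 cells/mL) then added for 30 min at 37 °C. Lysis read as supernatant OD at 405 nm. AP50 expressed as 50% inhibitory concentration. Heparin served as positive control.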

[2] = Anticomplement activity in sheep erythrocytes assessed as concentration required for 50% hemolytic inhibition by classical pathway after 30 mins by spectrophotometry; conditions: Ovis aries; Erythrocyte
How it was run: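 Sheep erythrocytes sensitized with rabbit anti-sheep erythrocyte antibodies in GVB2+. Test sample dilutions in GVB2+ preincubated with guinea pig serum (1:80) at 37 °C for 10 min, then EA added for 30 min at 37 °C. Supernatant OD read at 405 nm. Blank, 100% lysis and sample controls included. CH50 taken from mean of triplicates at each concentration. Heparin served as positive control.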

[3] = Anticomplement activity in sheep erythrocytes in C9-depleted serum assessed as hemolysis by classical pathway at 1.09 mM after 30 mins compound treated in normal human serum; conditions: Ovis aries, Erythrocyte
[4] = Anticomplement activity in sheep erythrocytes in C1q-depleted serum assessed as hemolysis by classical pathway at 1.09 mM after 30 mins compound treated in normal human serum; conditions: Ovis aries, Erythrocyte
[5] = Anticomplement activity in sheep erythrocytes in C5-depleted serum assessed as hemolysis by classical pathway at 1.09 mM after 30 mins compound treated in normal human serum; conditions: Ovis aries, Erythrocyte
[6] = Anticomplement activity in sheep erythrocytes in C2-depleted serum assessed as hemolysis by classical pathway at 1.09 mM after 30 mins compound treated in normal human serum; conditions: Ovis aries, Erythrocyte
[7] = Anticomplement activity in sheep erythrocytes in C4-depleted serum assessed as hemolysis by classical pathway at 1.09 mM after 30 mins compound treated in normal human serum; conditions: Ovis aries, Erythrocyte
[8] = Anticomplement activity in sheep erythrocytes in C3-depleted serum assessed as hemolysis by classical pathway at 1.09 mM after 30 mins compound treated in normal human serum; conditions: Ovis aries, Erythrocyte
[9] = Anticomplement activity in sheep erythrocytes in C5-depleted serum assessed as inhibition of hemolysis by classical pathway at 0.54 mM after 30 mins compound treated in normal human serum; conditions: Ovis aries, Erythrocyte
[10] = Anticomplement activity in sheep erythrocytes in C3-depleted serum assessed as inhibition of hemolysis by classical pathway at 0.54 mM after 30 mins compound treated in normal human serum; conditions: Ovis aries, Erythrocyte
[11] = Anticomplement activity in sheep erythrocytes in C1q-depleted serum assessed as inhibition of hemolysis by classical pathway at 0.54 mM after 30 mins compound treated in normal human serum; conditions: Ovis aries, Erythrocyte
[12] = Anticomplement activity in sheep erythrocytes in C9-depleted serum assessed as inhibition of hemolysis by classical pathway at 0.54 mM after 30 mins compound treated in normal human serum; conditions: Ovis aries, Erythrocyte
[13] = Anticomplement activity in sheep erythrocytes in C9-depleted serum assessed as inhibition of hemolysis by classical pathway at 0.45 mM after 30 mins compound treated in normal human serum; conditions: Ovis aries, Erythrocyte
[14] = Anticomplement activity in sheep erythrocytes in C1q-depleted serum assessed as inhibition of hemolysis by classical pathway at 0.45 mM after 30 mins compound treated in normal human serum; conditions: Ovis aries, Erythrocyte
[15] = Anticomplement activity in sheep erythrocytes in C3-depleted serum assessed as inhibition of hemolysis by classical pathway at 0.45 mM after 30 mins compound treated in normal human serum; conditions: Ovis aries, Erythrocyte
[16] = Anticomplement activity in sheep erythrocytes in C5-depleted serum assessed as inhibition of hemolysis by classical pathway at 0.45 mM after 30 mins compound treated in normal human serum; conditions: Ovis aries, Erythrocyte

SMILES | AP50 [1] [mM] | INH [2] [mM] | inhibition [1] | inhibition [2] | also measured
COc1ccc(C(=O)OC[C@H]2O[C@@H](O[C@]34C[C@@H]5[C@@]6(O)C[C@]3(C)OC(O6)[C@]54COC(=O)c3ccc(O)cc3)[C@H](O)[C@@H](O)[C@@H]2O)cc1 | 0.97 | 0.41 | – | – | –
C[C@@]12C[C@@]3(O)O[C@@H](O1)[C@]1(COC(=O)c4ccccc4)[C@H]3C[C@@]12O[C@@H]1O[C@H](COC(=O)c2ccccc2)[C@@H](O[C@@H]2O[C@H](CO)[C@@H](O)[C@H](O)[C@H]2O)[C@H](O)[C@H]1O | – | 2.29 | inactive | – | –
C[C@@]12C[C@@]3(O)O[C@@H](O1)[C@]1(COC(=O)c4ccc(O)cc4)[C@@H]3C[C@]12O[C@@H]1O[C@H](CO)[C@@H](O)[C@H](O)[C@H]1O | 3.29 | 2.28 | – | – | –
COc1ccc(C(=O)OC[C@H]2O[C@@H](O[C@]34C[C@@H]5[C@@]6(O)C[C@]3(C)OC(O6)[C@]54COC(=O)c3ccccc3)[C@H](O)[C@@H](O)[C@@H]2O)cc1 | 2.82 | 2.36 | – | – | –
C[C@@]12C[C@@]3(O)OC(O1)[C@]1(COC(=O)c4ccc(O)cc4)[C@@H]3C[C@@]21O[C@@H]1O[C@H](COC(=O)c2ccccc2)[C@@H](O)[C@H](O)[C@H]1O | 0.85 | 0.58 | – | – | –
COc1cc(C(=O)OC[C@H]2O[C@@H](O[C@@]34C[C@H]5[C@@]3(CO)[C@H]3O[C@]5(O)C[C@]4(C)O3)[C@H](O)[C@@H](O)[C@@H]2O)ccc1O | 1.12 | 0.89 | – | – | –
COc1ccc(C(=O)OC[C@]23C4O[C@]5(OC)C[C@](C)(O4)[C@]2(O[C@@H]2O[C@H](COC(=O)c4ccccc4)[C@@H](O)[C@H](O)[C@H]2O)C[C@H]53)cc1 | – | – | inactive | inactive | –
COc1ccc(C(=O)OC[C@]23[C@H]4O[C@]5(O)C[C@](C)(O4)[C@@]2(O[C@@H]2O[C@H](CO)[C@@H](O)[C@H](O)[C@H]2O)C[C@H]35)cc1 | 3.67 | 2.67 | – | – | –
C[C@@]12C[C@@]3(O)OC(O1)[C@]1(COC(=O)c4ccc(O)cc4)[C@@H]3C[C@@]21O[C@@H]1O[C@H](COC(=O)c2ccccc2)[C@@H](O[C@@H]2O[C@H](CO)[C@@H](O)[C@H](O)[C@H]2O)[C@H](O)[C@H]1O | 0.43 | 0.33 | – | – | Activity [3]: < 10%; Activity [4]: < 10%; Activity [5]: < 10%; Activity [6]: 80.1%; Activity [7]: 89.3%; Activity [8]: < 10%
C[C@@]12C[C@@]3(O)O[C@@H](O1)[C@]1(COC(=O)c4ccc(O)cc4)[C@H]3C[C@@]12O[C@@H]1O[C@H](COC(=O)c2ccc(O)cc2)[C@@H](O)[C@H](O)[C@H]1O | 0.67 | 0.34 | – | – | –
COc1ccc(C(=O)OC[C@H]2O[C@@H](O[C@]34C[C@@H]5C(=O)C[C@]3(C)O[C@H](OC)[C@]54COC(=O)c3ccccc3)[C@H](O)[C@@H](O)[C@@H]2O)cc1 | – | – | inactive | inactive | –
C[C@@]12C[C@@]3(O)O[C@@H](O1)[C@]1(COC(=O)c4ccccc4)[C@@H]3C[C@]12O[C@@H]1O[C@H](COC(=O)c2cc(O)c(O)c(O)c2)[C@@H](O)[C@H](O)[C@H]1O | 0.32 | 0.21 | – | – | inhibition [9]: Active; inhibition [10]: Active; inhibition [11]: Active; inhibition [12]: inactive
COc1ccc(C(=O)OC[C@]23C4O[C@]5(O)C[C@](C)(O4)[C@]2(O[C@@H]2O[C@H](COC(=O)c4ccccc4)[C@@H](O)[C@H](O)[C@H]2O)C[C@H]53)cc1 | 1.6 | 1.29 | – | – | –
CO[C@@H]1O[C@@]2(C)CC(=O)[C@H]3C[C@]2(O[C@@H]2O[C@H](COC(=O)c4ccccc4)[C@@H](O)[C@H](O)[C@H]2O)[C@]13COC(=O)c1ccccc1 | – | – | inactive | inactive | –
CO[C@H]1O[C@@]2(C)CC(=O)[C@H]3C[C@]2(O[C@@H]2O[C@H](COC(=O)c4ccccc4)[C@@H](O)[C@H](O)[C@H]2O)[C@]13COC(=O)c1ccccc1 | – | – | inactive | inactive | –
COc1cc(C(=O)OC[C@H]2O[C@@H](O[C@@]34C[C@H]5[C@@]3(COC(=O)c3ccccc3)[C@H]3O[C@]5(O)C[C@]4(C)O3)[C@H](O)[C@@H](O)[C@@H]2O)ccc1O | – | 2.02 | – | – | –
C[C@@]12C[C@@]3(O)O[C@@H](O1)[C@]1(COC(=O)c4ccc(O)cc4)[C@H]3C[C@@]12O[C@@H]1O[C@H](COC(=O)c2cc(O)c(O)c(O)c2)[C@@H](O)[C@H](O)[C@H]1O | 0.25 | 0.14 | – | – | inhibition [13]: inactive; inhibition [14]: Active; inhibition [15]: Active; inhibition [16]: Active
CO[C@]12C[C@]3(C)OC(O1)[C@]1(COC(=O)c4ccccc4)[C@@H]2C[C@@]31O[C@@H]1O[C@H](COC(=O)c2ccccc2)[C@@H](O)[C@H](O)[C@H]1O | – | – | inactive | inactive | –
CO[C@]12C[C@]3(C)O[C@H](O1)[C@]1(COC(=O)c4ccc(O)cc4)[C@H]2C[C@@]13O[C@@H]1O[C@H](CO)[C@@H](O)[C@H](O)[C@H]1O | – | – | inactive | inactive | –
CO[C@H]1O[C@@]2(C)CC(=O)[C@@H]3C[C@@]2(O[C@@H]2O[C@H](CO)[C@@H](O)[C@H](O)[C@H]2O)[C@]13COC(=O)c1ccc(O)cc1 | – | – | inactive | inactive | –
C[C@@]12C[C@@]3(O)O[C@@H](O1)[C@]1(COC(=O)c4ccccc4)[C@@H]3C[C@]12O[C@@H]1O[C@H](COC(=O)c2ccc(O)cc2)[C@@H](O)[C@H](O)[C@H]1O | – | 0.52 | – | – | –
COc1ccc(C(=O)OC[C@@]23[C@@H](OC)O[C@@]4(C)CC(=O)[C@H]2C[C@]34O[C@@H]2O[C@H](COC(=O)c3ccccc3)[C@@H](O)[C@H](O)[C@H]2O)cc1 | – | – | inactive | inactive | –
